PMC8159881 (ACS nano, 2021)

Columns and labels:
[1] = Partitioning and budding in phase-separated GUVs; settings: for inward budding from the Ld phase of phase-separated GUVs: 10 μM Cy-5-labeled peptide, 30 min
Method in brief: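 Peptide was applied to the GUVs for 30 min before imaging. Fluorescein at 0.3 μM was added to the external buffer to mark true inward budding, seen as fluorescein-containing intraluminal vesicles.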

INS-1E cells = assay: Glucose-stimulated insulin secretion assay; format: cell-based
Method in brief: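 Lentivirally transduced proinsulin-NanoLuc INS-1E cells were plated overnight (37 °C, 5% CO₂), washed, and held 1 h in KRB (HEPES, BSA) with 2.8 mM glucose. They got peptide for 5 min (2 μM; 5 or 10 μM in one set; DMSO mock), then 20 min in KRB with 20 mM glucose, or 2.8 mM as control. Supernatant luciferase read with coelenterazine.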

With “FITC-Ahx-DHVVWSLFNTLFMNPC(PAL)CLGF [AH(56-75)]” the “phase partitioning in phase-separated GUVs” value ([1]; fluorescently-tagged peptide palmitoylated at Cys71) was “clearly partitioned to the Ld phase and appeared to concentrate at the phase boundary”.
In the case of “Cy5-LVWHMFLSDNFTNPV [Scrambled AH(56-71)]”, the “inward budding from the Ld phase of phase-separated GUVs” value [1] is reported as “failed to cause inward budding from this phase”.
In the case of Cy5-CVWSLFNTLFM [AH(59-68)], the “binding to the plasma membrane of INS-1E cells” value (INS-1E cells; cells pretreated with peptide) is reported as “effectively bound to the plasma membrane”.
With lyso-PC [LPC, reference compound] the “budding of GUV membrane on addition of lipid” value (Inward budding; LPC titrated on preformed GUVs containing POPC and cholesterol) was “outward budding of the GUV membrane in an LPC dose-dependent manner” and the glucose-stimulated insulin secretion (INS-1E cells; cells pretreated with 20 μM LPC) was “promoted insulin secretion”.
In the case of Cy5-DHVVWSLFNTLFMNPC [AH(56-71)], the “binding of peptide to GUVs in the absence of cholesterol” value (Inward budding; GUVs without cholesterol) is reported as “not affected”, the “inward budding of GUVs without cholesterol containing DOPE” value (Inward budding; GUVs without cholesterol, DOPE 20 mol%) is reported as “could be rescued” and the “inward budding of GUVs without cholesterol” value (Inward budding; peptide added to GUVs without cholesterol) is reported as “failed to induce efficient inward budding”. For the same substance, the “inward budding from the Ld phase of phase-separated GUVs” value [1] was “caused inward budding from this domain”.
